Source: ChEMBL document CHEMBL1136516, “Synthesis, pharmacology and pharmacokinetics of 3-(4-aryl-piperazin-1-ylalkyl)-uracils as uroselective alpha1A-antagonists” (Bioorg Med Chem Lett, 2003)

Legend:
[1] = molecular target: T1, Alpha-1D adrenergic receptor (Homo sapiens, UniProt P25100); experiment: Inhibition of [3H]prazosin binding to CHO-K1 whole cells expressing human cloned Alpha-1D adrenergic receptor; assay type: cell-based
T1 sequence (P25100 whole entry): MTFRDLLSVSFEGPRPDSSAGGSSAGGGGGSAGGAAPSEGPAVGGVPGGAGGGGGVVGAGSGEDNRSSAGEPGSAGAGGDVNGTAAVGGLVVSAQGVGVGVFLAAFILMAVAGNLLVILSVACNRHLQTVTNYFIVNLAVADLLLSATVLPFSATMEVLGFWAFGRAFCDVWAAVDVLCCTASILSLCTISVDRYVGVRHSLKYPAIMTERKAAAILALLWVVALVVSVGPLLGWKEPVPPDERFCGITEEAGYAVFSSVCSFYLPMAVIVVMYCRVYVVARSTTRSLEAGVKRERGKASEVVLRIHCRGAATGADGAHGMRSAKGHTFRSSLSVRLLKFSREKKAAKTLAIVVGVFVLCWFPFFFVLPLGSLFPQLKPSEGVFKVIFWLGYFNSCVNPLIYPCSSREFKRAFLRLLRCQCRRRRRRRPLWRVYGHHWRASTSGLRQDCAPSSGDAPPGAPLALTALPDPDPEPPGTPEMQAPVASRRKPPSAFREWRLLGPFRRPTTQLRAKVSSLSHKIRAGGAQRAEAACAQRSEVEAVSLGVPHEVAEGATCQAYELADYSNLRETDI

[2] = molecular target: T2, Alpha-1A adrenergic receptor (Homo sapiens, UniProt P35348); experiment: Inhibition of [3H]prazosin binding to CHO-K1 whole cells expressing human cloned Alpha-1A adrenergic receptor; assay type: cell-based
T2 sequence (P35348 whole entry): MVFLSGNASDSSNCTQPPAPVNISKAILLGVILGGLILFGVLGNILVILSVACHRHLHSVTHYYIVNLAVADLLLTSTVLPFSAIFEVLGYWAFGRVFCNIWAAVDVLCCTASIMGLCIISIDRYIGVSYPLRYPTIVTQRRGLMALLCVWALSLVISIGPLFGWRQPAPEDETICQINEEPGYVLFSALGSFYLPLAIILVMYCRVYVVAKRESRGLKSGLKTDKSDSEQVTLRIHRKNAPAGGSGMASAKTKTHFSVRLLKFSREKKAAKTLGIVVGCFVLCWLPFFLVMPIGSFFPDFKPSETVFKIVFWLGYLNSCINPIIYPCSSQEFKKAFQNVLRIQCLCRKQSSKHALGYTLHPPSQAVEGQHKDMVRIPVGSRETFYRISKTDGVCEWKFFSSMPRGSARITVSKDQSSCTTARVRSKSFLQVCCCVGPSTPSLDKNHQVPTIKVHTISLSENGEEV

[3] = molecular target: T3, Alpha-1B adrenergic receptor (Homo sapiens, UniProt P35368); experiment: Inhibition of [3H]prazosin binding to CHO-K1 whole cells expressing human cloned Alpha-1B adrenergic receptor; assay type: cell-based
T3 sequence (P35368 whole entry): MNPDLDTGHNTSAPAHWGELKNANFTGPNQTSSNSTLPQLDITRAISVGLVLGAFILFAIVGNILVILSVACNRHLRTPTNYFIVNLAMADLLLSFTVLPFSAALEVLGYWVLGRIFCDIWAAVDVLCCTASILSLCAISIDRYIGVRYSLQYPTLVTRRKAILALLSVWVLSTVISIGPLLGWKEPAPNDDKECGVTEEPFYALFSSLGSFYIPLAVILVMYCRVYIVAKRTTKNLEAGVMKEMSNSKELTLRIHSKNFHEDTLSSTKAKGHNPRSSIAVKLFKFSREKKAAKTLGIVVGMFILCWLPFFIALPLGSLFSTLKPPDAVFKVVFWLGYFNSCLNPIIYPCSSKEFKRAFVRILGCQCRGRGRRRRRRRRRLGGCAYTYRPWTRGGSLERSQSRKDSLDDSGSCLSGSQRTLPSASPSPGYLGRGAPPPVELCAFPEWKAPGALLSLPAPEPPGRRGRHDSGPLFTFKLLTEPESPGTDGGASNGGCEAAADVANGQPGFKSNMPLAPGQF

[4] = Oral bioavailability in dog (i.v. dosing); assay type: ADME, organism-based, Canis lupus familiaris; settings: in vivo
Method in brief: (§1)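 Single dose of 0.3 mg/kg given to dogs both iv and po in a cross-over design, four dogs per compound, with the compound dosed as a salt. Terminal half-life, volume of distribution (calculated after iv dosing only), clearance and oral bioavailability were taken from these single-dose pharmacokinetic profiles.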

[5] = Oral bioavailability in dog; assay type: ADME, organism-based, Canis lupus familiaris; settings: in vivo; method in brief: as §1
[6] = Half life period by po administration in dog at a dose of 0.3 mg/kg; assay type: ADME, organism-based, Canis lupus familiaris; design: dose 0.3 mg/kg, route oral; settings: in vivo; method in brief: as §1
[7] = Plasma clearance by iv administration in dog at a dose of 0.3 mg/kg; assay type: ADME, organism-based, Canis lupus familiaris; design: dose 0.3 mg/kg, route intravenous; method in brief: as §1
[8] = Half life period by iv administration in dog at a dose of 0.3 mg/kg; assay type: ADME, organism-based, Canis lupus familiaris; design: dose 0.3 mg/kg, route intravenous; settings: in vivo; method in brief: as §1
[9] = Volume of distribution by as 4 fold increase by iv administration in dogs; assay type: ADME, organism-based, Canis lupus familiaris; settings: dog, in vivo; method in brief: as §1
Canis familiaris = organism: Canis familiaris; experiment: In vitro relative rate of metabolism was determined in dog liver microsomes; assay type: ADME, Canis lupus familiaris
[10] = molecular target: Alpha adrenergic receptor (1a and 1d) (Homo sapiens) (UniProt P35348+P25100); experiment: Ratio of binding affinities for human cloned alpha1D- adrenoceptor to that of human cloned alpha1A- adrenoceptor (alpha-1D/alpha-1A); assay type: protein assay
Method in brief: (§2)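 Ratio of α1B (or α1D) to α1A binding affinity, calculated from pKi values for [3H]-prazosin displacement at cloned human subtypes expressed in CHO-K1 membranes or whole cells.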

[11] = molecular target: T4, Alpha-1D adrenergic receptor (Rattus norvegicus) (UniProt P23944); experiment: Antagonist inhibition noradrenaline-stimulated contractions of rat aortic strings for Alpha-1D adrenergic receptor; assay type: functional
T4 sequence (whole entry): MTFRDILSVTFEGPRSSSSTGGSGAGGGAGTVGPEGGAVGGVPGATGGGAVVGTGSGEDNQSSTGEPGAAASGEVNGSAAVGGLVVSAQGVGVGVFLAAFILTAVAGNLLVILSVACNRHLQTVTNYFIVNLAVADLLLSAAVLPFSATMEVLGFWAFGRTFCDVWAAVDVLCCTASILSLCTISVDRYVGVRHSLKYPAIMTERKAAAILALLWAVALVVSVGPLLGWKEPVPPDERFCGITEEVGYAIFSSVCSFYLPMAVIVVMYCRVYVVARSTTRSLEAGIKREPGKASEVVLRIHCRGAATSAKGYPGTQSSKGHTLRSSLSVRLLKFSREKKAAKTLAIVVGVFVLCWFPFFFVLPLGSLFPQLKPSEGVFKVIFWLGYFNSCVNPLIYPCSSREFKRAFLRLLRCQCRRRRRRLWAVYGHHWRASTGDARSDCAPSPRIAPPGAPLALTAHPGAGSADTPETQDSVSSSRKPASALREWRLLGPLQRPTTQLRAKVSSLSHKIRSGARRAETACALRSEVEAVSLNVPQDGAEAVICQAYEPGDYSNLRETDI

[12] = molecular target: Adrenergic receptors; alpha-1 A & B (Homo sapiens) (UniProt P35348+P35368); experiment: Ratio of binding affinities for human cloned alpha1B- adrenoceptor to that of human cloned alpha1A- adrenoceptor (alpha-1B/alpha-1A); assay type: protein assay; method in brief: as §2
[13] = test system: Alpha-1D/alpha-1A adrenergic receptors (rat/rabbit); experiment: Ratio of antagonistic activities against alpha-1D vs alpha-1A determined in rat aorta and rabbit bladder neck respectively
[14] = test system: Alpha-1A adrenergic receptor (Oryctolagus cuniculus); experiment: Antagonist inhibition of noradrenaline-stimulated contractions of rabbit bladderneck (RBN) for Alpha-1A adrenergic receptor

| Structure (SMILES) | Ki [1] [nM] | Ki [2] [nM] | Ki [3] [nM] | also measured |
| --- | --- | --- | --- | --- |
| Cc1c[nH]c(=O)n(CC(C)(C)CN2CCN(c3ccccc3OCC(F)(F)F)CC2)c1=O | 126 | 3.98 | 398 | – |
| Cc1cn(CCCN2CCN(c3ccccc3OCC(F)(F)F)CC2)c(=O)[nH]c1=O | 20 | 2 | 100 | – |
| Cc1c[nH]c(=O)n(CCCN2CCN(c3ccc(F)cc3OCC(F)(F)F)CC2)c1=O | 63.1 | – | – | bioavailability [4]: 100%; bioavailability [5]: 78%; half-life [6]: 2.8 h; clearance [7]: 4.33 mL/min/kg; half-life [8]: 2.5 h; Vd [9]: 0.93 L/kg |
| Cc1c[nH]c(=O)n(CCN2CCN(c3ccc(F)cc3OCC(F)(F)F)CC2)c1=O | 2.51 | 0.501 | 15.8 | – |
| CN(C)c1c[nH]c(=O)n(CCCN2CCN(c3ccc(F)cc3OCC(F)(F)F)CC2)c1=O | 100 | – | 200 | – |
| Cc1c[nH]c(=O)n(CCCN2CCN(c3ccccc3OCC(F)(F)F)CC2)c1=O | 12.6 | 0.251 | 31.6 | – |
| C[C@]1(O)C(=O)N(CCCN2CCN(c3ccc(F)cc3OCC(F)(F)F)CC2)C(=O)N[C@H]1O | 126 | 5.01 | 251 | Relative rate metabolism (Canis familiaris): 0; bioavailability [4]: 100%; bioavailability [5]: 111%; half-life [6]: 10 h; clearance [7]: 4.17 mL/min/kg; Ratio [10]: 33; pA2/pKB [11]: 6.6; Ratio [12]: 63; half-life [8]: 11 h; Vd [9]: 4 L/kg; Ratio [13]: 79; pA2/pKB [14]: 8.5 |
| O=c1[nH]c2ccccc2c(=O)n1CCCN1CCN(c2ccccc2OCC(F)(F)F)CC1 | 2 | 0.0631 | 5.01 | Ratio [10]: 32; pA2/pKB [11]: 8.4; Ratio [12]: 79; Ratio [13]: 4; pA2/pKB [14]: 9 |
| COc1c[nH]c(=O)n(CCCN2CCN(c3ccc(F)cc3OCC(F)(F)F)CC2)c1=O | 31.6 | – | 158 | – |
| Cc1cc(=O)n(CCCN2CCN(c3ccc(F)cc3OCC(F)(F)F)CC2)c(=O)[nH]1 | 50.1 | 1.58 | 158 | – |
| Cc1n[nH]c(=O)n(CCCN2CCN(c3ccccc3OCC(F)(F)F)CC2)c1=O | 7.94 | 0.316 | 39.8 | – |
